Experimental data taken from ChEMBL document CHEMBL1629579, “Correlating echinocandin MIC and kinetic inhibition of fks1 mutant glucan synthases for Candida albicans: implications for interpretive breakpoints” (Antimicrob Agents Chemother, 2009).
In brackets after ≈: the same amount, converted by molar mass. Numbered stars: 1 amine (or outer) side, 2 acyl side, 3 side chain; on linkers, the order of the positions; unused ones are H or OH. Bridge positions count the residues as written; N and C are the ends. Square brackets hold non-standard residues; d marks the D form. Peptide text beside a SMILES is read from it. * marks the point of attachment. hTyr(3S-OH,4S-OH,3'-OSO3H) = N[C@H](C(=O)O)[C@H](O)[C@@H](O)c1ccc(O)c(OS(=O)(=O)O)c1; pTerphenylCO(4''-OnC5H11) = CCCCCOc1ccc(-c2ccc(-c3ccc(C(=O)*)cc3)cc2)cc1; Orn(4R-OH,5R-OH) = O=C([C@H](C[C@@H](O)[C@@H](O)N[*:3])N[*:1])[*:2]; hTyr(3S-OH,4S-OH) = N[C@H](C(=O)O)[C@H](O)[C@@H](O)c1ccc(O)cc1; Pro(3S-OH,4S-Me) = C[C@H]1CN[C@H](C(=O)O)[C@H]1O; X1 = CCCCCOc1ccc(-c2cc(-c3ccc(C(=O)*)cc3)no2)cc1; Gln(3R-OH) = NC(=O)C[C@@H](O)[C@H](N)C(=O)O; Hyp = O=C(O)[C@@H]1C[C@@H](O)CN1

Legend:
Candida albicans [1] = assay: Antimicrobial activity against Candida albicans 90028 by M27-A3 method; type: functional
Outline: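 Broth microdilution per CLSI M27-A3 in RPMI 1640, with and without 50% human serum, in triplicate. C. krusei ATCC 6258 and C. parapsilosis ATCC 22019 served as quality-control strains. MIC reported as arithmetic mean of three repetitions on separate days.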

Candida albicans [2] = assay: Antimicrobial activity against Candida albicans 3107 by M27-A3 method; type: functional
Outline: (§1)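 Broth microdilution per CLSI M27-A3 in RPMI 1640, done in triplicate on three separate days. Each strain was tested with and without 50% human serum. C. krusei ATCC 6258 and C. parapsilosis ATCC 22019 served as QC strains. Arithmetic means are reported, and geometric means were used for comparison.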

Candida albicans [3] = assay: Antimicrobial activity against Candida albicans 177 harboring FKS1 T1922C mutant gene and FKS1 hotspot1 F641S mutant gene by M27-A3 method; type: functional; outline: as §1
Candida albicans [4] = assay: Antimicrobial activity against Candida albicans 177 harboring FKS1 T1922C mutant gene and FKS1 hotspot1 F641S mutant gene by M27-A3 method in presence of 50% human serum; type: functional; outline: as §1
Candida albicans [5] = assay: Antimicrobial activity against Candida albicans 5415 harboring FKS1 T1933C mutant gene and FKS1 hotspot1 S645P mutant gene by M27-A3 method; type: functional; outline: as §1
Candida albicans [6] = assay: Antimicrobial activity against Candida albicans 122 harboring FKS1 C1946A mutant gene and FKS1 hotspot1 P649H mutant gene by M27-A3 method in presence of 50% human serum; type: functional; outline: as §1
Candida albicans [7] = assay: Antimicrobial activity against Candida albicans A15 harboring FKS1 T1933Y mutant gene and FKS1 hotspot1 S645S/P mutant gene by M27-A3 method; type: functional; outline: as §1
[8] = Inhibition of Candida albicans SC5314 1,3-beta-D-glucan synthase subunit FKS1p
Outline: (§2)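 Enzyme is product-entrapped 1,3-β-D-glucan synthase, enriched from membranes of each strain grown at 37°C with shaking in YPD broth to early stationary phase. Filtration polymerization assay uses [3H]UDPG, started by adding enzyme and run 60 min at 25°C. Echinocandins are added as serial dilutions, with 1% DMSO controls for anidulafungin. IC50 is from a variable-slope sigmoidal fit; values are triplicate arithmetic means.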

[9] = Inhibition of Candida albicans 90028 1,3-beta-D-glucan synthase subunit FKS1p; outline: as §2
[10] = Inhibition of Candida albicans 119 1,3-beta-D-glucan synthase subunit FKS1p T1921C mutant
Outline: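 Product-entrapped glucan synthase from YPD-grown cells (37°C, early stationary phase) in a filtration polymerization assay with [3H]UDPG. Echinocandin serial dilutions were added, with 1% DMSO in controls for anidulafungin. Reactions were started with enzyme, run 60 min at 25°C and stopped on ice. IC50 came from a variable-slope sigmoidal fit, in triplicate.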

[11] = Inhibition of Candida albicans 149 1,3-beta-D-glucan synthase subunit FKS1p G1942T mutant; outline: as §2
[12] = Inhibition of Candida albicans A15 1,3-beta-D-glucan synthase subunit FKS1p T1933Y mutant; outline: as §2
Candida albicans [13] = assay: Activity at Candida albicans 3107 1,3-beta-D-glucan synthase subunit FKS1p
Outline: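 Glucan synthase from cells grown at 37°C with vigorous shaking to early stationary phase in YPD. Membrane enzyme enriched by product entrapment. Serial echinocandin dilutions; ANF controls held 1% DMSO. Reaction started by adding enzyme, run 60 min at 25°C in a filtration polymerization assay, stopped on ice. IC50 from a variable-slope sigmoidal fit; means of three repetitions on separate days.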

Candida albicans [14] = assay: Activity at Candida albicans 89 1,3-beta-D-glucan synthase subunit FKS1p C1934A mutant
Outline: (§3)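 Product-entrapped 1,3-β-D-glucan synthase from cells grown in YPD at 37°C to early stationary phase. Wells held 50 mM HEPES pH 7.5, 10% glycerol, 1.5 mg/ml BSA, 25 mM KF, 1 mM EDTA, 25 μM GTP-γ-S, 1 μg enzyme and [3H]UDPG (0.015–2 mM). Reactions ran 60 min at 25°C. Vmax and Km came from Lineweaver-Burke plots, in triplicate.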

Candida albicans [15] = assay: Activity at Candida albicans 149 1,3-beta-D-glucan synthase subunit FKS1p G1942T mutant; outline: as §3
Candida albicans [16] = assay: Activity at Candida albicans 121 1,3-beta-D-glucan synthase subunit FKS1p G4082A mutant; outline: as §3
Candida albicans [17] = assay: Activity at Candida albicans 194 1,3-beta-D-glucan synthase subunit FKS1p C1934T/G4082R mutant; outline: as §3
Candida albicans [18] = assay: Selectivity ratio of Ki for Candida albicans 119 1,3-beta-D-glucan synthase subunit FKS1p T1921C mutant to Ki for Candida albicans SC5314 wild type 1,3-beta-D-glucan synthase subunit FKS1p
Candida albicans [19] = assay: Selectivity ratio of Ki for Candida albicans 177 1,3-beta-D-glucan synthase subunit FKS1p T1922C mutant to Ki for Candida albicans SC5314 wild type 1,3-beta-D-glucan synthase subunit FKS1p
Candida albicans [20] = assay: Selectivity ratio of Ki for Candida albicans 205 1,3-beta-D-glucan synthase subunit FKS1p T1933C mutant to Ki for Candida albicans SC5314 wild type 1,3-beta-D-glucan synthase subunit FKS1p
Candida albicans [21] = assay: Selectivity ratio of Ki for Candida albicans 5415 1,3-beta-D-glucan synthase subunit FKS1p T1933C mutant to Ki for Candida albicans SC5314 wild type 1,3-beta-D-glucan synthase subunit FKS1p
Candida albicans [22] = assay: Selectivity ratio of Ki for Candida albicans 122 1,3-beta-D-glucan synthase subunit FKS1p C1946A mutant to Ki for Candida albicans SC5314 wild type 1,3-beta-D-glucan synthase subunit FKS1p
Candida albicans [23] = assay: Selectivity ratio of Ki for Candida albicans 121 1,3-beta-D-glucan synthase subunit FKS1p G4082A mutant to Ki for Candida albicans SC5314 wild type 1,3-beta-D-glucan synthase subunit FKS1p
Candida albicans [24] = assay: Selectivity ratio of Ki for Candida albicans 194 1,3-beta-D-glucan synthase subunit FKS1p C1934T/G4082R mutant to Ki for Candida albicans SC5314 wild type 1,3-beta-D-glucan synthase subunit FKS1p
Candida albicans [25] = assay: Selectivity ratio of Ki for Candida albicans 90 1,3-beta-D-glucan synthase subunit FKS1p G4082R mutant to Ki for Candida albicans SC5314 wild type 1,3-beta-D-glucan synthase subunit FKS1p
Candida albicans [26] = assay: Selectivity ratio of Ki for Candida albicans A15 1,3-beta-D-glucan synthase subunit FKS1p T1933Y mutant to Ki for Candida albicans SC5314 wild type 1,3-beta-D-glucan synthase subunit FKS1p
Candida albicans [27] = assay: Selectivity ratio of Ki for Candida albicans A15-10 1,3-beta-D-glucan synthase subunit FKS1p T1933C mutant to Ki for Candida albicans SC5314 wild type 1,3-beta-D-glucan synthase subunit FKS1p

Structure (SMILES) | MIC (Candida albicans [1]) [mg/L] | MIC (Candida albicans [2]) [mg/L] | MIC (Candida albicans [3]) [mg/L] | MIC (Candida albicans [4]) [mg/L] | MIC (Candida albicans [5]) [mg/L] | MIC (Candida albicans [6]) [mg/L] | MIC (Candida albicans [7]) [mg/L] | Ki [8] [mg/L] | IC50 [9] [mg/L] | Ki [9] [mg/L] | IC50 [10] [mg/L] | Ki [10] [mg/L] | IC50 [11] [mg/L] | Ki [11] [mg/L] | IC50 [12] [mg/L] | Km (Candida albicans [13]) [µM] | Vmax (Candida albicans [13]) [nmol/min] | Km (Candida albicans [14]) [µM] | Vmax (Candida albicans [14]) [nmol/min] | Km (Candida albicans [15]) [µM] | other results
CCCCCOc1ccc(-c2ccc(-c3ccc(C(=O)N[C@H]4C[C@@H](O)[C@@H](O)NC(=O)[C@@H]5[C@@H](O)[C@@H](C)CN5C(=O)[C@H]([C@@H](C)O)NC(=O)[C@H]([C@H](O)[C@@H](O)c5ccc(O)cc5)NC(=O)[C@@H]5C[C@@H](O)CN5C(=O)[C@H]([C@@H](C)O)NC4=O)cc3)cc2)cc1 [ANIDULAFUNGIN] ({pTerphenylCO(4''-OnC5H11)}-[Orn(4R-OH,5R-OH)]T[Hyp][hTyr(3S-OH,4S-OH)]T[Pro(3S-OH,4S-Me)]; lactam 1-C) | 0.03 (≈ 0.0263 µM) | 0.03 (≈ 0.0263 µM) | 0.83 (≈ 0.728 µM) | 4 | 2 (≈ 1.75 µM) | 8 | 0.5 (≈ 0.438 µM) | 0.00133 (≈ 0.00117 µM) | 0.00183 (≈ 0.0016 µM) | 0.00063 (≈ 0.000553 µM) | 0.0113 (≈ 0.00991 µM) | 0.00677 (≈ 0.00594 µM) | 0.0933 (≈ 0.0818 µM) | 0.17055 (≈ 0.15 µM) | 0.1287 (≈ 0.113 µM) | 102 | 6.04 | 61 | 2.51 | 32 | IC50 [8]: 0.00089 mg/L (≈ 0.000781 µM); Vmax (Candida albicans [15]): 1.22 nmol/min; Km (Candida albicans [16]): 129 µM; Vmax (Candida albicans [16]): 4.41 nmol/min; Km (Candida albicans [17]): 61 µM; Vmax (Candida albicans [17]): 5.81 nmol/min; Ratio Ki (Candida albicans [18]): > 100; Ratio Ki (Candida albicans [19]): > 100; Ratio Ki (Candida albicans [20]): > 100; Ratio Ki (Candida albicans [21]): > 100; Ratio Ki (Candida albicans [22]): > 100; Ratio Ki (Candida albicans [23]): > 100; Ratio Ki (Candida albicans [24]): > 100; Ratio Ki (Candida albicans [25]): > 100; Ratio Ki (Candida albicans [26]): > 100; Ratio Ki (Candida albicans [27]): > 100
CC[C@H](C)C[C@H](C)CCCCCCCCC(=O)N[C@H]1C[C@@H](O)[C@@H](NCCN)NC(=O)[C@@H]2[C@@H](O)CCN2C(=O)[C@H]([C@H](O)CCN)NC(=O)[C@H]([C@H](O)[C@@H](O)c2ccc(O)cc2)NC(=O)[C@@H]2C[C@@H](O)CN2C(=O)[C@H]([C@@H](C)O)NC1=O [CASPOFUNGIN] | 0.21 (≈ 0.192 µM) | 0.25 (≈ 0.229 µM) | 4 (≈ 3.66 µM) | 16 | 8 (≈ 7.32 µM) | 4 | 4 (≈ 3.66 µM) | 0.00297 (≈ 0.00272 µM) | 0.0005 (≈ 0.000457 µM) | 0.00046 (≈ 0.000421 µM) | 0.01003 (≈ 0.00917 µM) | 0.00492 (≈ 0.0045 µM) | 0.06822 (≈ 0.0624 µM) | 0.2 (≈ 0.183 µM) | 0.2181 (≈ 0.199 µM) | 102 | 6.04 | 61 | 2.51 | 32 | Vmax (Candida albicans [15]): 1.22 nmol/min; Km (Candida albicans [16]): 129 µM; Vmax (Candida albicans [16]): 4.41 nmol/min; Km (Candida albicans [17]): 61 µM; Vmax (Candida albicans [17]): 5.81 nmol/min
CCCCCOc1ccc(-c2cc(-c3ccc(C(=O)N[C@H]4C[C@@H](O)[C@@H](O)NC(=O)[C@@H]5[C@@H](O)[C@@H](C)CN5C(=O)[C@H]([C@H](O)CC(N)=O)NC(=O)[C@H]([C@H](O)[C@@H](O)c5ccc(O)c(OS(=O)(=O)O)c5)NC(=O)[C@@H]5C[C@@H](O)CN5C(=O)[C@H]([C@@H](C)O)NC4=O)cc3)no2)cc1 [MICAFUNGIN] (X1-[Orn(4R-OH,5R-OH)]T[Hyp][hTyr(3S-OH,4S-OH,3'-OSO3H)][Gln(3R-OH)][Pro(3S-OH,4S-Me)]; lactam 1-C) | 0.03 (≈ 0.0236 µM) | 0.03 (≈ 0.0236 µM) | 1 (≈ 0.787 µM) | 16 | 4 (≈ 3.15 µM) | 4 | 0.5 (≈ 0.394 µM) | 0.02747 (≈ 0.0216 µM) | 0.0188 (≈ 0.0148 µM) | 0.01547 (≈ 0.0122 µM) | 0.1836 (≈ 0.145 µM) | 0.1559 (≈ 0.123 µM) | 0.3755 (≈ 0.296 µM) | 0.48923 (≈ 0.385 µM) | 0.1773 (≈ 0.14 µM) | 102 | 6.04 | 61 | 2.51 | 32 | IC50 [8]: 0.0582 mg/L (≈ 0.0458 µM); Vmax (Candida albicans [15]): 1.22 nmol/min; Km (Candida albicans [16]): 129 µM; Vmax (Candida albicans [16]): 4.41 nmol/min; Km (Candida albicans [17]): 61 µM; Vmax (Candida albicans [17]): 5.81 nmol/min
